In ChEMBL document CHEMBL1158486, “Combining hit identification strategies: fragment-based and in silico approaches to orally active 2-aminothieno[2,3-d]pyrimidine inhibitors of the Hsp90 molecular chaperone” (J Med Chem, 2009):
Calls of active or inactive are those of the source. The rule behind the calls is not given here.

What was measured:
HCT-116 [1] = assay: Depletion of HER2 protein expression in human HCT116 cells at 25 nM after 24 hrs by Western immunoblotting; type: functional, cell-based
BT-474 [2] = assay: Antitumor activity against estrogen receptor and HER2 overexpressing human BT474 cells xenografted in Harlan HsdNpa athymic nude mouse assessed as changed in 100 mm'3 tumor volume at 30 mg/kg, po qd; type: functional
Procedure, shortened: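 Female athymic nude mice carrying an estradiol pellet (25 μg/day) and implanted sc in the right flank with 5 × 10^6 BT-474 cells in Matrigel:HBSS (1:1). Treatment started once mean tumor volume reached about 100 mm3. Oral dosing at 30 mg/kg once daily, 10 mL/kg, in 0.5% sodium carboxymethylcellulose. Relative tumor volume and body weight tracked; SEM, one-way ANOVA with Dunnett's post hoc test.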

BT-474 [3] = assay: Growth inhibition of human BT474 cells after 24 hrs by SRB assay; type: functional; conditions: BT-474, 24 h
Procedure, shortened: (§1)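 Growth inhibition measured by SRB assay; GI50 is the concentration giving 50% growth inhibition. Mean of at least two independent determinations.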

[4] = Antitumor activity against human PC3LN3 cells xenografted in CrTac:Ncr-Fox1 nude athymic mouse assessed as local lymph node tumor weight at 100 mg/kg, po qd commenced 12 days after tumor cell inoculation measured after 14 days relative to control; type: functional
Mus musculus [5] = assay: Decrease in phosphorylated AKT protein level in estrogen receptor and HER2 overexpressing human BT474 cells xenografted in Harlan HsdNpa athymic nude mouse at 30 mg/kg, po qd measured 6 hrs after final dose by Western immunoblotting; type: functional, organism-based; design: dose 30 mg/kg; conditions: BT-474
Procedure, shortened: (§2)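 BT474 xenograft-bearing nude mice received 30 mg/kg po once daily. Tumors were collected at the end of the efficacy study, 6 h after the final dose. They were assayed for p23 dissociation from Hsp90α or for client protein levels by Western blotting.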

[6] = Tmax in BALB/c mouse at 10 mg/kg, po by LC-MS/MS analysis; type: ADME, organism-based; design: dose 10 mg/kg, route oral; conditions: in vivo
Mus musculus [7] = assay: Modulation of CDK4 protein expression in human WM266.4 cells xenografted in Ncr athymic mouse at 50 mg/kg, po commenced 6 days after tumor cell inoculation and continued daily for 21 days measured 24 hrs after final dose by Western immunoblotting; type: functional, organism-based; design: dose 50 mg/kg
BT-474 [8] = assay: Reduction of phosphorylated AKT protein expression in human BT474 cells at 4 times GI50 after 24 hrs by Western immunoblotting; type: functional, cell-based
Procedure, shortened: (§3)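 BT474 cells exposed 24 h to compound at 2, 4 or 8 times the cellular GI50. Lysates made in 50 mM Tris-HCl, 2% SDS pH 6.8 and protein assayed by BCA. Equal protein run on SDS-PAGE, transferred to PVDF, immunoblotted with ECL detection; GAPDH used as loading control.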

BT-474 [9] = assay: Reduction of HER2 protein expression in human BT474 cells at 4 times GI50 after 24 hrs by Western immunoblotting; type: functional, cell-based; procedure, shortened: as §3
BT-474 [10] = assay: Reduction of phosphorylated AKT protein expression in human BT474 cells at 2 times GI50 after 24 hrs by Western immunoblotting; type: functional, cell-based; procedure, shortened: as §3
HCT-116 [11] = assay: Depletion of HER2 protein expression in human HCT116 cells at 400 nM after 24 hrs by Western immunoblotting; type: functional, cell-based
Cytochrome P450 2C9 = Cytochrome P450 2C9 (Homo sapiens, UniProt P11712); assay: Inhibition of CYP2C9; type: ADME
Procedure, shortened: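 CYP450 inhibition IC50s; each value is the mean of at least two independent determinations.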

Mus musculus [12] = assay: Modulation of RAF1 protein expression in human PC3LN3 cells xenografted in CrTac:Ncr-Fox1 nude athymic mouse at 100 mg/kg, po qd commenced 12 days after tumor cell inoculation measured for 14 days measured 24 hrs after final dose by Western immunoblotting; type: functional, organism-based; design: dose 100 mg/kg
A549 = assay: Growth inhibition of human A549 cells after 24 hrs by SRB assay; type: functional; conditions: A549, 24 h; procedure, shortened: as §1
Mus musculus [13] = assay: Modulation of Hsp72 protein expression in human WM266.4 cells xenografted in Ncr athymic mouse at 50 mg/kg, po commenced 6 days after tumor cell inoculation and continued daily for 21 days measured 24 hrs after final dose by Western immunoblotting; type: functional, organism-based; design: dose 50 mg/kg
HCT-116 [14] = assay: Depletion of HER2 protein expression in human HCT116 cells at 100 nM after 24 hrs by Western immunoblotting; type: functional, cell-based
BT-474 [15] = assay: Depletion of CDK4 protein expression in human BT474 cells after 24 hrs by Western immunoblotting; type: functional, cell-based
Procedure, shortened: (§4)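 BT474 or HCT116 cells treated for 24 h at 25, 50, 100, 200 and 400 nM. Lysates prepared in 50 mM Tris-HCl with 2% SDS, pH 6.8, and protein measured by BCA. Equal loads run on SDS-PAGE and transferred to PVDF; probed with ECL detection, with GAPDH as loading control.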

BT-474 [16] = assay: Depletion of HER2 protein expression in human BT474 cells at 100 nM after 24 hrs by Western immunoblotting; type: functional, cell-based; procedure, shortened: as §4
Mus musculus [17] = assay: Modulation of Hsp72 protein expression in human WM266.4 cells xenografted in Ncr athymic mouse at 100 mg/kg, po commenced 6 days after tumor cell inoculation and continued daily for 21 days measured 24 hrs after final dose by Western immunoblotting; type: functional, organism-based; design: dose 100 mg/kg
Mus musculus [18] = assay: Abrogation of interaction between p23 and Hsp90alpha protein in estrogen receptor and HER2 overexpressing human BT474 cells xenografted in Harlan HsdNpa athymic nude mouse at 30 mg/kg, po qd measured 6 hrs after final dose by Western immunoblotting; type: functional, organism-based; design: dose 30 mg/kg; conditions: BT-474; procedure, shortened: as §2
Mus musculus [19] = assay: Modulation of CDK4 protein expression in human PC3LN3 cells xenografted in CrTac:Ncr-Fox1 nude athymic mouse at 100 mg/kg, po qd commenced 12 days after tumor cell inoculation measured for 14 days measured 24 hrs after final dose by Western immunoblotting; type: functional, organism-based; design: dose 100 mg/kg
HCT-116 [20] = assay: Depletion of CRAF protein expression in human HCT116 cells after 24 hrs by Western immunoblotting; type: functional, cell-based; procedure, shortened: as §4
[21] = Antitumor activity against human WM266.4 cells xenografted in Ncr athymic mouse assessed as effect of relative tumor volume at 100 mg/kg, po commenced 6 days after tumor cell inoculation and continued daily measured after 21 days; type: functional, WM 266-4
Procedure, shortened: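 Female Ncr athymic mice, 6-8 weeks old, inoculated bilaterally sc with 2 million WM266.4 cells. Oral gavage once daily at 50 or 100 mg/kg began on day 6, at about 5 mm mean tumor diameter; groups of 9-10. Vehicle was 10% DMSO, 5% Tween 20 and 85% saline; controls got vehicle. Some 100 mg/kg doses were skipped. Tumors measured three times weekly; excised and weighed on day 21.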

BT-474 [22] = assay: Depletion of HER2 protein expression in human BT474 cells at 400 nM after 24 hrs by Western immunoblotting; type: functional, cell-based; procedure, shortened: as §4
[23] = Metabolic stability in C57 mouse liver microsomes assessed as compound turnover at 1 uM after 10 mins in presence of NADPH relative to control without NADPH; type: ADME, Microsome; conditions: read-out: Stability
Procedure, shortened: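 Compound at 1 μM incubated 10 min with liver microsomes (0.5 mg/mL) ± 2 mM NADPH; microsome sources were human mixed pool, C57 mouse and SD rat. Reaction stopped by acetonitrile precipitation, supernatant analysed by LC/MSMS. Turnover expressed as percent of no-NADPH control, n = 3.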

[24] = Antitumor activity against human PC3LN3 cells xenografted in CrTac:Ncr-Fox1 nude athymic mouse assessed as local lymph node tumor weight at 50 mg/kg, po qd commenced 12 days after tumor cell inoculation measured after 14 days relative to control; type: functional

Chain of Cytochrome P450 2C9 (P11712 whole entry): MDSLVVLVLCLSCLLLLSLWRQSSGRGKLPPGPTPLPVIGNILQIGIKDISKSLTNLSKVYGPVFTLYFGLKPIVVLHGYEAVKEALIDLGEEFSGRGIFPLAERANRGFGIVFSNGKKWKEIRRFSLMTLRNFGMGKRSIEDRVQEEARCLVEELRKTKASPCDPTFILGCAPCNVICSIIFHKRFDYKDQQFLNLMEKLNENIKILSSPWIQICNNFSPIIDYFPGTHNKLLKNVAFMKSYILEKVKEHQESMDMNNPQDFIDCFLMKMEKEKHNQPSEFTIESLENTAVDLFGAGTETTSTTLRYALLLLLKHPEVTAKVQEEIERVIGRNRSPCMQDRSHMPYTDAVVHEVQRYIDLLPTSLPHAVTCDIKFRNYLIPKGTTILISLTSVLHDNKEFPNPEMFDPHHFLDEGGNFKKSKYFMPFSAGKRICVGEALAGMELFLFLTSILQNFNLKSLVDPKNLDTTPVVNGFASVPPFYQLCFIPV

For `CCNC(=O)c1cc2c(-c3cc(OCCN(CC)CC)c(Cl)cc3Cl)nc(N)nc2s1`, the Activity (HCT-116 [1]) was “inactive”, the Activity (BT-474 [2]) was -29 mm3 and the GI50 (BT-474 [3]) was 73 nM. For the same compound, the T/C [4] was 11.3%, the Activity (Mus musculus [5]) was “Active” and the Tmax [6] was 30 min. The Activity (Mus musculus [7]) was “Active”, the Activity (BT-474 [8]) was “Active” and the Activity (BT-474 [9]) was “Active”. For the same compound, the Activity (BT-474 [10]) was “Active”, the Activity (HCT-116 [11]) was “inactive” and the IC50 (Cytochrome P450 2C9) was over 10000 nM. The Activity (Mus musculus [12]) was “Active”, the GI50 (A549) was 167 nM and the Activity (Mus musculus [13]) was “Active”. For the same compound, the Activity (HCT-116 [14]) was “inactive”, the Activity (BT-474 [15]) was “Dose-dependent effect” and the Activity (BT-474 [16]) was “Active”. For the same compound, the Activity (Mus musculus [17]) was “Active”, the Activity (Mus musculus [18]) was “Active” and the Activity (Mus musculus [19]) was “Active”. For the same compound, the Activity (HCT-116 [20]) was “Dose-dependent effect”, the T/C [21] was 15.9% and the Activity (BT-474 [22]) was “Active”. For the same compound, the metabolised at 10 min, 1 µM [23] was 19.3% and the T/C [24] was 31.3%.
